For data set [1], the system named is Mus musculus. Briefly: Inhibition of motor deficits in MPTP-induced C57Bl/6 mouse parkinson's disease model assessed as number of successful steps taken on the apparatus at 10 mg/kg/day, po for 3 days administered first dose at 24 hrs prior to first injection of 4X 20 mg/kg, ip MPTP challenge by vertical grid test (reference value: 75.4 +/-6.2%). The arrangement: scale not given: the % may be the effect or the level left. It counts as functional.

In data set [2] the target is T1, Nuclear factor erythroid 2-related factor 2 (Mus musculus) (UniProt Q60795).
T1 sequence (whole entry): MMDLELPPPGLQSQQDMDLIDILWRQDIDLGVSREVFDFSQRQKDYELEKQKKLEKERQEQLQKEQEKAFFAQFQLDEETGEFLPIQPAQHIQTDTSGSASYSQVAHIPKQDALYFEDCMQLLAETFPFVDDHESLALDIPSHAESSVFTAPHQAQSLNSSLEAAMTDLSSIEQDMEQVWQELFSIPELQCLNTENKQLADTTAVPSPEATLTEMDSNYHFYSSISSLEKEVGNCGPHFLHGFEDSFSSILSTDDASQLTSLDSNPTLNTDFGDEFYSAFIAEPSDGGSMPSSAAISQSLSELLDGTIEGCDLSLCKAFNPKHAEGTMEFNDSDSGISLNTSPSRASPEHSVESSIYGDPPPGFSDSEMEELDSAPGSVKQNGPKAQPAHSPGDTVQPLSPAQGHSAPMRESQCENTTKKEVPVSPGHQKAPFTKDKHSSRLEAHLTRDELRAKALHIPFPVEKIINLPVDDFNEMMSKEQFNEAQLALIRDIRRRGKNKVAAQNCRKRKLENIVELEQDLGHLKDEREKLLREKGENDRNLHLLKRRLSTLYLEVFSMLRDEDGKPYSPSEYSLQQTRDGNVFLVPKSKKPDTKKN
Briefly: Induction of Nrf2-dependent HO1 protein expression in mouse CATH.a cells at 0.1 uM after 24 hrs by western blot analysis. It counts as cell-based. A digest of the protocol: (§1)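 Cells (CATH.a) exposed to graded concentrations for 24 h, lysed in RIPA buffer with protease inhibitors. Equal protein separated on 10% SDS gel, blotted; primary antibodies overnight at 4 °C, HRP secondary, chemiluminescence. Densitometry normalized to β-actin. At least duplicate cultures, fold of untreated control ± SEM.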
(In general: Immunoblotting shows a protein as a band on a membrane.)

The target in data set [3] is T1, Nuclear factor erythroid 2-related factor 2 (Mus musculus). Briefly: Induction of Nrf2-dependent GCLC protein expression in mouse CATH.a cells at 0.1 uM after 24 hrs by western blot analysis. Type of data set: cell-based. Summed up: as §1
Data set [4] relates to Mus musculus. As to the kind of experiment: Inhibition of motor deficits in MPTP-induced C57Bl/6 mouse parkinson's disease model assessed as time taken to climb down at 10 mg/kg/day, po for 3 days administered first dose at 24 hrs prior to first injection of 4X 20 mg/kg, ip MPTP challenge by vertical grid test (reference value: 22.4 +/-3.9 s). It counts as functional.
In data set [5] the target is T1, Nuclear factor erythroid 2-related factor 2 (Mus musculus). As to the kind of experiment: Induction of Nrf2-dependent GCLC gene expression in mouse CATH.a cells at 10 uM after 6 hrs by RT-PCR analysis relative to control. It counts as cell-based. A digest of the protocol: (§2)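 CATH.a cells grown in RPMI 1640 with 8% horse serum and 4% FBS, exposed to graded concentrations for 6 h. mRNA analysed by RT-PCR with gene-specific primers, products run on 1% agarose gel, band densitometry normalized to GAPDH. At least duplicate cultures; fold induction versus untreated control ± SEM.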

Data set [6] concerns Mus musculus. As to the kind of experiment: Neuroprotective activity against MPTP-induced neurodegeneration in C57Bl/6 mouse parkinson's disease model assessed as increase in DAergic neurons in SN at 10 mg/kg/day, po for 3 days administered first dose at 24 hrs prior to first injection of 4X 20 mg/kg, ip MPTP challenge measured 7 days after first MPTP injection by immunohistochemistry. It counts as functional, organism-based. Summed up:
(§3)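 Male C57Bl/6 mice (23−25 g, n = 10/group) dosed orally at 10 mg/kg/day for 3 days, vehicle N-methyl-2-pyrrolidone and 20% Tween 80 in saline. MPTP 4 × 20 mg/kg ip 2 h apart, starting 24 h after first oral dose. Perfusion-fixed 7 days after first MPTP; TH immunostaining, nigral cells counted and striatal fibers densitometered on five sections each, 80 μm apart. Expressed as % vehicle control ± SEM.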

Data set [7] addresses T1, Nuclear factor erythroid 2-related factor 2 (Mus musculus). Briefly: Induction of Nrf2-dependent NQO1 gene expression in mouse CATH.a cells at 0.1 uM after 6 hrs by RT-PCR analysis. It counts as cell-based. A digest of the protocol:
as §2

Data set [8] shares this target. Briefly: Induction of Nrf2-dependent HO1 protein expression in mouse CATH.a cells at 1 to 10 uM after 24 hrs by western blot analysis relative to control. Type of data set: cell-based. Summed up: as §1
For data set [9] the target is unchanged. As to the kind of experiment: Induction of Nrf2 nuclear translocation in mouse CATH.a cells after 3 hrs by western blot analysis. Type of data set: cell-based. Summed up: (§4)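 Mouse DAergic CATH.a cells treated at various concentrations for 3 h. Nuclei isolated by hypotonic HEPES buffer/NP-40 lysis, then nuclear proteins extracted in 400 mM NaCl HEPES buffer. Nrf2 Western blot with lamin B as nuclear marker, chemiluminescent detection, densitometry. At least duplicate cultures, expressed as fold induction over untreated control ± SEM.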

The target is the same in data set [10]. Briefly: Induction of Nrf2-dependent GCLM gene expression in mouse CATH.a cells at 10 uM after 6 hrs by RT-PCR analysis relative to control. It counts as cell-based. A digest of the protocol:
as §2

For data set [11] the target is unchanged. Briefly: Induction of Nrf2-dependent HO1 gene expression in mouse CATH.a cells at 1 to 10 uM after 6 hrs by RT-PCR analysis relative to control. It counts as cell-based. Summed up:
as §2

Data set [12] has as its system Mus musculus. Briefly: Inhibition of motor deficits in MPTP-induced C57Bl/6 mouse parkinson's disease model assessed as total time taken on grid apparatus at 10 mg/kg/day, po for 3 days administered first dose at 24 hrs prior to first injection of 4X 20 mg/kg, ip MPTP challenge by vertical grid test (reference value: 34.8 +/-5.4s). Type of data set: functional.
Data set [13] concerns the target T1, Nuclear factor erythroid 2-related factor 2 (Mus musculus). Briefly: Induction of Nrf2 nuclear translocation in mouse CATH.a cells at 10 uM after 3 hrs by western blot analysis relative to control. It counts as cell-based. Summed up:
as §4

The subject of data set [14] is Mus musculus. As to the kind of experiment: Effect on DAergic neurons in C57Bl/6 mouse SN at 10 mg/kg/day, po for 3 days by immunohistochemistry. On the set-up: route oral. It counts as ADME, organism-based. To be noted: in vivo, 72 h. Summed up: as §3
The target of data set [15] is T1, Nuclear factor erythroid 2-related factor 2 (Mus musculus). Briefly: Induction of Nrf2-dependent GCLC gene expression in mouse CATH.a cells at 0.1 uM after 6 hrs by RT-PCR analysis. Type of data set: cell-based. Summed up: as §2
Data set [16] has the same target. As to the kind of experiment: Induction of Nrf2 nuclear translocation in mouse CATH.a cells at 1 uM after 3 hrs by western blot analysis. It counts as cell-based. A digest of the protocol:
as §4

Data set [17] has the same target. Briefly: Induction of Nrf2-dependent GCLC protein expression in mouse CATH.a cells after 24 hrs by western blot analysis. Type of data set: cell-based. Summed up: as §1
The subject of data set [18] is Mus musculus. Briefly: Neuroprotective activity against MPTP-induced neurodegeneration in C57Bl/6 mouse parkinson's disease model assessed as increase in DAergic fibers in striatum at 10 mg/kg/day, po for 3 days administered first dose at 24 hrs prior to first injection of 4X 20 mg/kg, ip MPTP challenge measured 7 days after first MPTP injection by immunohistochemistry. It counts as functional, organism-based. A digest of the protocol:
as §3

In data set [19] the target is T1, Nuclear factor erythroid 2-related factor 2 (Mus musculus). As to the kind of experiment: Induction of Nrf2-dependent NQO1 gene expression in mouse CATH.a cells at 1 uM after 6 hrs by RT-PCR analysis relative to control. Type of data set: cell-based. A digest of the protocol: as §2
For data set [20] the target is unchanged. Briefly: Induction of Nrf2-dependent GCLM protein expression in mouse CATH.a cells at 0.1 uM after 24 hrs by western blot analysis. Type of data set: cell-based. A digest of the protocol:
as §1

Data set [21] has the same target. Briefly: Induction of Nrf2-dependent GCLM gene expression in mouse CATH.a cells at 2 uM after 6 hrs by RT-PCR analysis relative to control. It counts as cell-based. Summed up:
as §2

Calls of active or inactive are those of the source. The rule behind the calls is not given here.

For the compound `COc1ccccc1S(=O)(=O)/C=C/c1ccccc1Cl`, the Activity with Mus musculus [1] was 96.9%; in [9], “Dose-dependent effect”; with Mus musculus [14], “Non-toxic”; in data set [17] it was “Dose-dependent effect”. Also, the result in data set [2], in [3], in data set [7], in data set [15] and in data set [20] was inactive. The Time in the data set on Mus musculus [4] is reported as 6.3 s; with Mus musculus [12] it was 10.3 s. Besides, the fold change (FC) in data set [5] came to 2.64; in data set [8] it was 3; in data set [10], 2.56; in data set [11], 3; in [13] it was 3.5; in data set [19] it was 1.95. In addition, in data set [21], the fold change (FC) came out at 1.43. Further, the result (in the data set on Mus musculus [6]; in [16]; in the data set on Mus musculus [18]) was Active.

The values are drawn from ChEMBL document CHEMBL3124841, “Discovery of vinyl sulfones as a novel class of neuroprotective agents toward Parkinson's disease therapy” (J Med Chem, 2014).
